Sampled rows, rich in hits. Any-hit rate of the full collection: about 2.3%.
TRPC4 act: activators of mouse TRPC4 channel, primary screen, Fluo4 calcium, HEK293 TRPC4beta/mu-opioid cells | 0.49% of 310,000 active | Fluo4 calcium fluorescence; active compounds read high | B-score at 10 µM | AID 2237, 2010;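 active = B-score above 5 SD of library B-scores, and initial fluorescence ratio not above library mean plus 5 SD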;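 note: positive B-score marks a calcium rise read as TRPC4 activation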
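Technique: kinetic Fluo4 calcium fluorescence; Test system: TRPC4beta and mu-opioid receptor HEK293 stable cells; Measure: B-scored integrated calcium fluorescence ratio; Benchmarks: low control buffer alone, high control maximal DAMGO; Schedule: 45 min room-temperature Fluo4 loading, 110 s read.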
TRPC6 act: mouse TRPC6 channel activators, primary screen, cell-based, HEK293, membrane potential dye; Short transient receptor potential channel 6 (Mus musculus), Q61143; HEK293-TRPC6 membrane potential dye fluorescence; active compounds read high; B-score at 10 µM; 0.13% of 310,000 active;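 active = B-score of the integrated fluorescence ratio above library mean plus 3 SD, and starting fluorescence ratio within library mean plus 5 SD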;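 note: higher score means more depolarization so channel activation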
Target sequence (Q61143 whole entry, looked up): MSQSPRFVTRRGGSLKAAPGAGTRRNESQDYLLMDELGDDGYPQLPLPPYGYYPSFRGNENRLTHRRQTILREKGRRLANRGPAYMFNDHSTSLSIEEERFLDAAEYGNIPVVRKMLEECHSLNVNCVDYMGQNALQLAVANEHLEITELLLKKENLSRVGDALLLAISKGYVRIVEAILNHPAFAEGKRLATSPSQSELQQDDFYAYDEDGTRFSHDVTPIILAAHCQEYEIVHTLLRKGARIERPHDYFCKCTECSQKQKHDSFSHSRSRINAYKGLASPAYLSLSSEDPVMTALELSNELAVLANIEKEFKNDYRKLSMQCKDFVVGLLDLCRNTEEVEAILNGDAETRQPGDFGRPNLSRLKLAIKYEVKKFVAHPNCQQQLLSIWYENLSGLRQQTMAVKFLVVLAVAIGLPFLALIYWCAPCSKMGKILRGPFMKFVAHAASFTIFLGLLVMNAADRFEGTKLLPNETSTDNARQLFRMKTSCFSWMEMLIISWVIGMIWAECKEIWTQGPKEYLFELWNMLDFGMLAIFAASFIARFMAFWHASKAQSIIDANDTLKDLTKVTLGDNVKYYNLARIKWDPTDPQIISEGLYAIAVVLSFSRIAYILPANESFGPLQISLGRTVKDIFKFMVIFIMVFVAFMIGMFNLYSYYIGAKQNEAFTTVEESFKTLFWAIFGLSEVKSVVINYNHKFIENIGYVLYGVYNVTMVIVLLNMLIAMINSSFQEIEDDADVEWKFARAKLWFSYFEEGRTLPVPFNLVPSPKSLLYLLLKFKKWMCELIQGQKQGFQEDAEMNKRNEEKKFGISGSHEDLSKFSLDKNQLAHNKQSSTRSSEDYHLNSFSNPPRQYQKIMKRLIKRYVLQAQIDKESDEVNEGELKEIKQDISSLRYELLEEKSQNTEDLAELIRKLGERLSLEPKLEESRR
TRPC4 block: inhibitors of mouse TRPC4 channel, primary screen, Fluo4 calcium, HEK293 TRPC4beta/mu-opioid cells; B-score at 10 µM; Short transient receptor potential channel 4 (Mus musculus), Q9QUQ5; DAMGO-evoked Fluo4 calcium flux; active compounds read low; 0.39% of 300,000 active;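 active = B-score over 3 SD under the library average, no early fluorescence shift, positive overall ratio signal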
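Assay system: HEK293 cells with stable TRPC4beta plus mu-opioid receptor expression. Dosing: single dose. Measured by: Fluo4 Ca2+ flux fluorescence. Also added: DAMGO in two steps, submaximal then maximal. Read-out: B score from integrated Fluo4 fluorescence ratio.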
TRPC6 inhibitor: mouse TRPC6 channel inhibitors, primary screen, cell-based, HEK293, membrane potential dye | B-score at 10 µM | 1.1% of 310,000 active | ACh-evoked depolarization; active compounds read low | AID 2553, 2010 | Short transient receptor potential channel 6 (Mus musculus), Q61143;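 active = B-score under library mean minus 3 SD, initial fluorescence not abnormally high, positive integrated signal ratio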;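 note: B-score derived from integrated fluorescence ratio over the kinetic read; more negative B-score means stronger inhibition of depolarization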
TRPC4 potent: positive allosteric modulators of TRPC4, primary screen, cell-based, mouse TRPC4beta, HEK293 mu-opioid, Fluo-4 calcium; Short transient receptor potential channel 4 (Mus musculus), Q9QUQ5; DAMGO EC20, Fluo-4 Ca2+ flux; active compounds read high; B-score at 10 µM; 0.42% of 310,000 active; AID 2227, 2009;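 active = B-score of calcium response area above 5 SD of library B-scores, with initial fluorescence ratio within 5 SD of library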
TRPC4 sel inh 2: second selectivity test of TRPC6 inhibitors: effect on mouse TRPC4 | AID 2776 | HEK293 TRPC4/MOR, membrane potential dye fluorescence; channel activated by saturating DAMGO dose | 42% of 920 active | shares compounds with TRPC6 inhibitor | inhibition, % at 10 µM;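 active = compounds whose fluorescence signal differed from control wells by over 3 SD, either direction, in both duplicate plates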
TRPC4 spec: mouse TRPC4 modulation by TRPC6 hits, confirmation, selectivity assay for TRPC6 inhibitor project, cell-based, HEK293 TRPC4/mu-opioid, membrane potential dye; membrane potential fluorescence; activity change, negative = inhibition, % at 10 µM; shares compounds with TRPC6 inhibitor; 61% of 920 active;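 active = rise or fall in signal beyond 3 SD of buffer-only wells in both replicate plates, either sign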;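 note: integrated kinetic ratio of fluorescence range over baseline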
HEK293 MPD ctr 2-1: nonspecific membrane potential effects, parental HEK293, confirmation, counter-screen for TRPC6 inhibitor project, cell-based, second counter screen. 31% of 920 active. shares compounds with TRPC6 inhibitor. signal change vs control, % at 10 µM. parental HEK293 membrane potential dye fluorescence; maximal acetylcholine challenge after compound addition;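 active = membrane potential signal moving either way by over 3 SD of the maximum-effect control, in both duplicate plates, meaning non-specific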
HEK293 MPD ctr-1: membrane potential modulation in parental HEK293, confirmation, counter-screen for TRPC6 inhibitor project, cell-based; shares compounds with TRPC6 inhibitor; parental HEK293 membrane potential dye fluorescence; membrane potential signal change, % at 10 µM; 60% of 920 active; AID 2780, 2010;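 active = membrane potential signal shifting up or down by more than 3 SD of buffer-only wells, on both duplicate plates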
HEK293 MPD ctr-2: parental HEK293 membrane potential modulation, confirmation, counter-screen for TRPC6 modulator project, cell-based; 51% of 2,400 active; membrane potential signal change, % at 10 µM; shares compounds with TRPC6 inhibitor; membrane potential dye fluorescence;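 active = membrane potential signal moves up or down beyond 5 SD from buffer-only wells, on both duplicate plates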
HEK293 MPD ctr 2-2: second counter-screen for TRPC6 modulators: effect in parental HEK293 cells | membrane potential dye fluorescence; after compound, maximal acetylcholine stimulation | 14% of 2,400 active | shares compounds with TRPC6 inhibitor | inhibition, % at 10 µM;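 active = membrane potential signal drops by more than 5 SD from the mean control signal, in both duplicate plates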
TRPC4/MOR mod: TRPC4 modulation by TRPC6 hit compounds, confirmation, selectivity assay for TRPC6 modulator project, cell-based, HEK293 TRPC4/mu-opioid, membrane potential dye, mouse | shares compounds with TRPC6 inhibitor | membrane potential fluorescence | percent change from control (negative = decrease, positive = increase), % at 10 µM | 69% of 2,400 active;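 active = membrane potential signal moved up or down beyond 5 SD of buffer control wells, in both duplicate plates, actives on both sides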
TRPC4/MOR inh 2: second selectivity test of TRPC6 modulators against mouse TRPC4; shares compounds with TRPC6 inhibitor; HEK293 TRPC4/mu-opioid, membrane potential dye fluorescence; stimulated with maximal-effect DAMGO; inhibition, % at 10 µM; 55% of 2,400 active;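 active = drop in membrane potential signal beyond 5 SD of the control wells in both duplicate plates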;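 note: TRPC4 counter screen for TRPC6 hits run under conditions tuned for TRPC6 not TRPC4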
TRPC6 inh conf: mouse TRPC6 channel inhibitors, confirmation, HEK293 cells, membrane potential dye, duplicate; ACh-evoked depolarization; inhibition, % at 10 µM; shares compounds with TRPC6 inhibitor; 43% of 3,300 active;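 active = fluorescence ratio falls more than 5 SD below the full-stimulation control mean, in both duplicate runs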;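 note: integrated fluorescence ratio of peak minus minimum over baseline after agonist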
TRPC6 act confirm: mouse TRPC6 channel activators, confirmation, HEK293 cells, membrane potential dye, duplicate; activation, % at 10 µM; HEK293-TRPC6 membrane potential dye fluorescence, FDSS; shares compounds with TRPC6 inhibitor; 11% of 2,800 active; AID 488961, 2010;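 active = ratio signal rise beyond 5 SD above unstimulated control wells' mean, seen in both duplicate runs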
Each line names hits and unclear results; the compound was inactive in the other large screens (follow-up assays come after a bar, where shown).

Cc1ccccc1C(=O)NCC(=O)Nc1ccc(C)c(S(=O)(=O)N2CCCCCC2)c1	none
c1cnc2ccc(C(c3nnnn3C3CCCC3)N3CCSCC3)cc2c1 (stereo not given)	TRPC6 act 19, TRPC6 inhibitor -6.2 | HEK293 MPD ctr-2 120% | HEK293 MPD ctr 2-2 inactive | TRPC4/MOR mod 32% | TRPC4/MOR inh 2 inactive | TRPC6 inh conf 98% | TRPC6 act confirm 148%
CN1CCC(=O)N([C@H](CSc2ccccc2)Cc2ccccc2)CC1	none
CN1CCN(C(=O)c2ccc(COc3cc(Cl)ccc3Cl)o2)CC1	TRPC6 inhibitor -5.7 | HEK293 MPD ctr-2 127% | HEK293 MPD ctr 2-2 inactive | TRPC4/MOR mod 22% | TRPC4/MOR inh 2 inactive | TRPC6 inh conf inactive
CCC(C)(C)n1nnnc1C(c1ccc2ncccc2c1)N1CCCC(C)C1 (stereo not given)	TRPC6 inhibitor -7.2 | TRPC4 sel inh 2 inactive | TRPC4 spec 27% | HEK293 MPD ctr 2-1 inactive | HEK293 MPD ctr-1 16% | TRPC6 inh conf inactive
COc1cccc(CN(C)C(=O)c2cccc(OC3CCN(C4CCCC4)CC3)c2)c1	none
Cc1cc(C(=O)Nc2ccc(Br)cc2)cs1	none
CN(/C(=N/S(=O)(=O)c1ccccc1)c1ccccc1)S(=O)(=O)c1ccccc1	TRPC6 inhibitor -6.5 | HEK293 MPD ctr-2 inactive | HEK293 MPD ctr 2-2 inactive | TRPC4/MOR mod 10% | TRPC4/MOR inh 2 inactive | TRPC6 inh conf inactive | TRPC6 act confirm inactive
CCc1ccc(Nc2nnc(SCC(=O)NCCN3C(=O)CSC3=O)s2)cc1	none
O=C(N/C(=C\c1cccc([N+](=O)[O-])c1)C(=O)N1CCOCC1)c1ccco1	none
COc1ccc(S(=O)(=O)N2CCOC2CNC(=O)C(=O)NCCCN2CCOCC2)cc1 (stereo not given)	none
CCOC(=O)C1(CCOc2ccccc2)CCN(Cc2cccc(OC)c2)CC1	none
COc1cccc(CNC(=O)CCCC(=O)NC(C)CCc2ccccc2)c1 (stereo not given)	none
Cc1ccc(C(O)(CCN2CCCCC2)c2ccccc2)cc1 (stereo not given)	TRPC6 inhibitor -7.1 | TRPC4 sel inh 2 inactive | TRPC4 spec 14% | HEK293 MPD ctr 2-1 inactive | HEK293 MPD ctr-1 13% | TRPC6 inh conf 62%
O=C(Oc1ccc2c(c1)OCC2=O)c1ccccc1	TRPC6 inhibitor -5.8 | HEK293 MPD ctr-2 inactive | HEK293 MPD ctr 2-2 inactive | TRPC4/MOR mod inactive | TRPC4/MOR inh 2 inactive | TRPC6 inh conf inactive
COc1ccc(C(C(=O)NCC2CCCO2)N(C(=O)c2snc(C(N)=O)c2N)c2ccc(C)cc2)cc1OC (stereo not given)	none
CCOC(=O)c1ccc(NC(=O)Oc2cc(C)c(Cl)cc2C(C)C)cc1	TRPC6 inhibitor -9.9 | HEK293 MPD ctr-2 126% | HEK293 MPD ctr 2-2 inactive | TRPC4/MOR mod 13% | TRPC4/MOR inh 2 31% | TRPC6 inh conf inactive | TRPC6 act confirm inactive
Cc1ccc(C(=O)N2CCN(S(=O)(=O)c3ccc(C(C)C)cc3)CC2)s1	TRPC6 act 14.7, TRPC6 inhibitor -12.5 | HEK293 MPD ctr-2 inactive | HEK293 MPD ctr 2-2 inactive | TRPC4/MOR mod inactive | TRPC4/MOR inh 2 inactive | TRPC6 inh conf inactive | TRPC6 act confirm inactive
COc1ccc(-c2cc(C(=O)Nc3ccc(C(N)=O)cc3)c3ccccc3n2)cc1	none
CC1=C(C(=O)OCC(C)C)C(c2cccc(F)c2)N2C(=O)C(C)SC2=N1 (stereo not given)	none
C[N+]1(CCOC(=O)C2(c3ccccc3)CCCC2)CCCCC1	TRPC6 inhibitor -11 | TRPC4 sel inh 2 inactive | TRPC4 spec inactive | HEK293 MPD ctr 2-1 -16% | HEK293 MPD ctr-1 inactive | TRPC6 inh conf 78% | TRPC6 act confirm inactive
Cc1ccc(S(=O)(=O)NNC(=O)Nc2ccc([N+](=O)[O-])cc2)c(C)c1	none
CCc1c(C)nc(SCC(=O)N2CCCCC2CC)[nH]c1=O (stereo not given)	none
Cc1ccc(CN(C(=O)c2cc(=O)c3cc(C)cc(C)c3o2)C2CCS(=O)(=O)C2)cc1 (stereo not given)	none
CS(=O)(=O)N(Cc1cccc(CN(C(C(=O)O)c2ccccc2)S(C)(=O)=O)c1)C(C(=O)O)c1ccccc1 (stereo not given)	TRPC6 inhibitor -8.7 | TRPC4 sel inh 2 inactive | TRPC4 spec inactive | HEK293 MPD ctr 2-1 inactive | HEK293 MPD ctr-1 inactive | TRPC6 inh conf inactive | TRPC6 act confirm inactive
